# Laboratory results as given in ChEMBL document CHEMBL1944511, “Bakuchiol derivatives as novel and potent cytotoxic agents: a report” (Eur J Med Chem, 2012).
# Key:
# Assay type in all cases: functional
# [1] = tested on: PC-3; assay: Growth inhibition of human PC3 cells at 1 uM after 48 hrs by sulpharhodamine B assay; details: PC-3, 48 h, read-out: GI
# Method in brief: (§1)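 This is the SRB protein-stain assay on adherent cells in RPMI-1640/MEM with 10% FCS. Each compound in DMSO (vehicle <0.2%) was applied at a single fixed concentration for 48 h. Cells were fixed with TCA and stained with SRB, and the dye was solubilised in Tris and read at 570/620 nm. Percent growth inhibition is relative to vehicle-treated controls, reported as mean ± SD of three experiments run in triplicate.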
# [2] = tested on: HEp-2; assay: Growth inhibition of human Hep2 cells at 1 uM after 48 hrs by sulpharhodamine B assay; details: HEp-2, 48 h, read-out: GI; method in brief: as §1
# [3] = tested on: MCF7; assay: Growth inhibition of human MCF7 cells at 1 uM after 48 hrs by sulpharhodamine B assay; details: MCF7, 48 h, read-out: GI; method in brief: as §1
# [4] = tested on: A549; assay: Growth inhibition of human A549 cells at 1 uM after 48 hrs by sulpharhodamine B assay; details: A549, 48 h, read-out: GI; method in brief: as §1
# [5] = tested on: A549; assay: Growth inhibition of human A549 cells at 20 uM after 48 hrs by sulpharhodamine B assay; details: A549, 48 h, read-out: GI; method in brief: as §1
# [6] = tested on: PC-3; assay: Growth inhibition of human PC3 cells at 20 uM after 48 hrs by sulpharhodamine B assay; details: PC-3, 48 h, read-out: GI; method in brief: as §1
# [7] = tested on: OVCAR-5; assay: Growth inhibition of human OVCAR5 cells at 20 uM after 48 hrs by sulpharhodamine B assay; details: OVCAR-5, 48 h, read-out: GI
# Method in brief: (§2)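 Cells grown at 37 °C, 5% CO2 in RPMI-1640/MEM with 10% FCS and penicillin/streptomycin, then seeded in 96-well plates and allowed to adhere overnight. Compound was added in DMSO (vehicle <0.2% in untreated controls) and incubated 48 h. Cells were fixed with ice-cold TCA, stained with 0.4% SRB in 1% acetic acid, and the dye solubilised in 10 mM Tris-base. OD read at 570 nm (reference 620 nm).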
# [8] = tested on: IMR-32; assay: Growth inhibition of human IMR32 cells at 20 uM after 48 hrs by sulpharhodamine B assay; details: IMR-32, 48 h, read-out: GI; method in brief: as §1
# [9] = tested on: HeLa; assay: Growth inhibition of human HeLa cells at 20 uM after 48 hrs by sulpharhodamine B assay; details: read-out: GI; method in brief: as §2
# [10] = tested on: THP-1; assay: Growth inhibition of human THP1 cells at 20 uM after 48 hrs by sulpharhodamine B assay; details: THP-1, 48 h, read-out: GI
# Method in brief: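 Cells grown in RPMI-1640/MEM with 10% FCS, penicillin/streptomycin, 37 °C, 5% CO2. Seeded in 96-well plates, allowed to adhere overnight, then exposed 48 h to analogs in DMSO (vehicle <0.2% in controls). TCA-fixed, stained with 0.4% SRB in 1% acetic acid, dye solubilized in 10 mM Tris base, OD 570 nm (ref 620 nm). Mean ± SD of three experiments run in triplicate.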
# [11] = tested on: DU-145; assay: Growth inhibition of human DU145 cells at 20 uM after 48 hrs by sulpharhodamine B assay; details: DU-145, 48 h, read-out: GI; method in brief: as §1
# [12] = tested on: HCT-15; assay: Growth inhibition of human HCT15 cells at 20 uM after 48 hrs by sulpharhodamine B assay; details: HCT-15, 48 h, read-out: GI; method in brief: as §1
structure (smiles),measurement,setting,value
CO[C@@]12[C@H](COC(N)=O)C3=C(C(=O)C(C)=C(N)C3=O)N1C[C@@H]1N[C@@H]12 [MITOMYCIN],inhibition of growth at 1 µM,[1],70%
same,inhibition of growth at 1 µM,[2],78%
COc1cccc2c1C(=O)c1c(O)c3c(c(O)c1C2=O)C[C@@](O)(C(=O)CO)C[C@@H]3O[C@H]1C[C@H](N)[C@H](O)[C@H](C)O1 [DOXORUBICIN],inhibition of growth at 1 µM,[3],85%
same,inhibition of growth at 1 µM,[4],76%
O=c1[nH]cc(F)c(=O)[nH]1 [FLUOROURACIL],inhibition of growth at 20 µM,[5],76%
same,inhibition of growth at 20 µM,[6],75%
same,inhibition of growth at 20 µM,[7],75%
same,inhibition of growth at 20 µM,[8],79%
same,inhibition of growth at 20 µM,[9],71%
same,inhibition of growth at 20 µM,[10],85%
same,inhibition of growth at 20 µM,[11],75%
same,inhibition of growth at 20 µM,[12],63%
